Molecules are shown by their SMILES. Active and inactive are the calls of the source. The calls are words filed in the database; no cut-off is given here.

Assay [1] addresses T1, Estrogen receptor (Homo sapiens) (UniProt P03372).
T1 sequence (whole entry): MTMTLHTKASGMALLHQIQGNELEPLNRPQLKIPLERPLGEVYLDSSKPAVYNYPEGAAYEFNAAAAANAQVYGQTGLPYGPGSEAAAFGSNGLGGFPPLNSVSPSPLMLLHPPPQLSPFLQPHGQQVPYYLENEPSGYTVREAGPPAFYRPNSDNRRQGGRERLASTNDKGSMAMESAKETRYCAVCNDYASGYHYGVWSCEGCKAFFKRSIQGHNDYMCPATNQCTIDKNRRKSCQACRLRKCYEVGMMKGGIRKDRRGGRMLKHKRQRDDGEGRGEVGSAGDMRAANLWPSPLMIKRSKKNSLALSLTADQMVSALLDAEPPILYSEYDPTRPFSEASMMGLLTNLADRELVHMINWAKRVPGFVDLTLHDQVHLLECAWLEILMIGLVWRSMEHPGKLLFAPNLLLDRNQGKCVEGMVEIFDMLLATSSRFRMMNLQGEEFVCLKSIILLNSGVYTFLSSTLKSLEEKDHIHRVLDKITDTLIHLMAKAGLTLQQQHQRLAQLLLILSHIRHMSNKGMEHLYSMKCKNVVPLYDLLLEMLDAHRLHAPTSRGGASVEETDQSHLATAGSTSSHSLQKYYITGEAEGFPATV
The assay is described as follows: Binding affinity to human estrogen receptor expressed in HEK293 cells by scintillation counting based radioligand competition binding assay. The assay is classed as cell-based.

Assay [2] relates to Syrian golden hamster. Kind of assay: Reduction in LDL level in high fat and high cholesterol diet fed Syrian golden hamster at 30 mg/kg, po qd for 14 days. In kind it is functional. As to conditions: Mesocricetus auratus, 336 h. The method, boiled down:
(§1)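 Groups of Syrian golden hamsters (n = 6) kept on a high fat, high cholesterol diet for 14 days, dosed orally at 30 mg/kg once daily. Plasma HDL and LDL compared against untreated HFHC controls; mean with standard errors.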

Assay [3] has as its system Syrian golden hamster. Kind of assay: Increase in HDL level in high fat and high cholesterol diet fed Syrian golden hamster at 30 mg/kg, po qd for 14 days. In kind it is functional, Mesocricetus auratus. The method, boiled down:
as §1

A further assay addresses T2, Androgen receptor (Homo sapiens, UniProt P10275).
T2 sequence (P10275 whole entry): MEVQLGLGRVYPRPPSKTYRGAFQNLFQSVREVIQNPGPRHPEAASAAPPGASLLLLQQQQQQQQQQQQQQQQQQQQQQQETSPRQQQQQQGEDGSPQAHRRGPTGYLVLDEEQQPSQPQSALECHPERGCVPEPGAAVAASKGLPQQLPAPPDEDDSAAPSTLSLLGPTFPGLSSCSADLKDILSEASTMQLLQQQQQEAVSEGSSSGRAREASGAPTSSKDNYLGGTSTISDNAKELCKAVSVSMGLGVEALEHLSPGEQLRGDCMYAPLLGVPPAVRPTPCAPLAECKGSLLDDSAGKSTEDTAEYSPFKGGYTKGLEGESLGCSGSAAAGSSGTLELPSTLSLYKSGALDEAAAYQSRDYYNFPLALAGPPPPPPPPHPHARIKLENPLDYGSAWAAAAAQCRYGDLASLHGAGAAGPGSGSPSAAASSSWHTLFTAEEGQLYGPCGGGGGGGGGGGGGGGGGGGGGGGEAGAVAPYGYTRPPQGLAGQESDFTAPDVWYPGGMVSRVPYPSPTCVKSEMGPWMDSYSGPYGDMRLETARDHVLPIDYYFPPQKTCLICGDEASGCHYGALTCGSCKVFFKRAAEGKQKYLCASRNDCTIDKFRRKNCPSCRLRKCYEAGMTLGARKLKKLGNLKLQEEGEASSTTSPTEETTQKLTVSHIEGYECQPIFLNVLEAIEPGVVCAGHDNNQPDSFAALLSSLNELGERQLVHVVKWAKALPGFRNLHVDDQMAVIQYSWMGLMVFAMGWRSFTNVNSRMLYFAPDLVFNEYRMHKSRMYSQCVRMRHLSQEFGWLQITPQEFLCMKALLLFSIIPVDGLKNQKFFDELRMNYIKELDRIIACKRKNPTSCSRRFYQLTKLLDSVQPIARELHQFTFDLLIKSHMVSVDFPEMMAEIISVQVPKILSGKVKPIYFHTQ
Kind of assay: biochemical.

Assay [4] deals with T3, Mineralocorticoid receptor (Homo sapiens, UniProt P08235).
T3 sequence (P08235 whole entry): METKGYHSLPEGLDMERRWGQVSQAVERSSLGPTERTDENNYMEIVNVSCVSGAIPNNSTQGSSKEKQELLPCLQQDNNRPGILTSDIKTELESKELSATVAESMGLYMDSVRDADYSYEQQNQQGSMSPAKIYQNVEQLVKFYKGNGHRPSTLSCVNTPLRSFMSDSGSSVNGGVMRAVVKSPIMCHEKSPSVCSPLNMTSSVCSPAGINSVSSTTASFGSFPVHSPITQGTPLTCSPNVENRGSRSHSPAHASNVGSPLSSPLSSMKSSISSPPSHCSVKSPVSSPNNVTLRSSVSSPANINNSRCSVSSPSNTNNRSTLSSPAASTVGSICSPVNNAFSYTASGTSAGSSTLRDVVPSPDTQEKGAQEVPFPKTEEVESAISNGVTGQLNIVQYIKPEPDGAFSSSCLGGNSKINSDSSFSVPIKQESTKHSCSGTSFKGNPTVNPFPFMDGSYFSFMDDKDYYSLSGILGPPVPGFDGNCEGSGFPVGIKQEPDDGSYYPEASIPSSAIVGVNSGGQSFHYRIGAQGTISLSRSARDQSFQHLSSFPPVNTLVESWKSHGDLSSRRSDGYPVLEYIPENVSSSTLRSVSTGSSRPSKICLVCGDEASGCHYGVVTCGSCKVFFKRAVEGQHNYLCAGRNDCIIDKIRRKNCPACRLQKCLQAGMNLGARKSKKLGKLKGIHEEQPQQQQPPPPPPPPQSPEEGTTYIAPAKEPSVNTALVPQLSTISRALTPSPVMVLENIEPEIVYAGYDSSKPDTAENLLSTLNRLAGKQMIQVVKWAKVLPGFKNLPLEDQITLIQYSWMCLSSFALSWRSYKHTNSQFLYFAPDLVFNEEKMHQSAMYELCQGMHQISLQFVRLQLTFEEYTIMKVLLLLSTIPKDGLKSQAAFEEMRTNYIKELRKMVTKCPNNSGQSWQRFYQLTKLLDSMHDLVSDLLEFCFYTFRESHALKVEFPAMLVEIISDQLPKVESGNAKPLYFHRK
Kind of assay: biochemical.

The target in assay [5] is T4, Glucocorticoid receptor (Homo sapiens) (UniProt P04150).
T4 sequence (whole entry): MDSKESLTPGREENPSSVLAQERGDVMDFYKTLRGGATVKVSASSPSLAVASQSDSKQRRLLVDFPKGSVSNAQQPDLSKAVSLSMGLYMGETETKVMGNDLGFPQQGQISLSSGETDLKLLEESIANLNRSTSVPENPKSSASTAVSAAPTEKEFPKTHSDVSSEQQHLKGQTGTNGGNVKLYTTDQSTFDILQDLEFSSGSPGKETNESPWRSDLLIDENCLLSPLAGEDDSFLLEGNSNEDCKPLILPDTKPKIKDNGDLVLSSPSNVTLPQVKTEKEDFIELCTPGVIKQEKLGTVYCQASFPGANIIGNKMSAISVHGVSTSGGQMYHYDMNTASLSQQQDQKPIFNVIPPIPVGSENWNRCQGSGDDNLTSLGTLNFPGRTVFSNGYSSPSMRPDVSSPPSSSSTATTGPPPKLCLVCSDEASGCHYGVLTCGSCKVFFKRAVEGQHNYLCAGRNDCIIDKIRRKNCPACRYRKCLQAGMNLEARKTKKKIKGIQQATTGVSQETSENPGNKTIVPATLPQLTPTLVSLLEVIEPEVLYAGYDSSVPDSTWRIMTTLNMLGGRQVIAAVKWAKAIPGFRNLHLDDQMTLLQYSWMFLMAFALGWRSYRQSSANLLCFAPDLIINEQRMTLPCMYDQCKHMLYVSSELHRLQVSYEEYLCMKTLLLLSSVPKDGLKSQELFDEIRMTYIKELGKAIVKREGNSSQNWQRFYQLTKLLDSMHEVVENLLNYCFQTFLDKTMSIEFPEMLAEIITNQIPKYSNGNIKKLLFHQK
The assay is described as follows: Displacement of [3H]-dexamethasone from human glucocorticoid receptor expressed in HEK293 cells at 10 uM by scintillation counting based radioligand competition binding assay. The assay is classed as cell-based. The method, boiled down: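 Competition binding with 0.3 nM [3H]-dexamethasone and 20 μg 293-GR lysate per well; nonspecific binding defined with 0.5 μM dexamethasone. Incubated overnight at 4 °C, free ligand removed with charcoal–dextran, then scintillation counting. Percent inhibition at 10 μM was calculated.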

Regarding `COc1ccc(-c2c[nH]c3c(NS(C)(=O)=O)cccc23)cc1F`, the result in assay [1] was inactive.

Compound `CC#C[C@]1(O)CC[C@H]2[C@@H]3CCC4=CC(=O)CCC4=C3[C@@H](c3ccc(N(C)C)cc3)C[C@@]21C` [MIFEPRISTONE] returned an inhibition in vivo at 30 mg/kg with Syrian golden hamster [2] of 43%. For the same compound, the outcome in assay [1] was inactive. Moreover, in the assay with Syrian golden hamster [3], the Activity is listed as 35%.

Turning to `COc1ccc(F)cc1-c1c[nH]c2c(NC(C)=O)cccc12`, the Ki on Androgen receptor stood at 6.12 µM; in assay [4] it was 6.53 µM. For the same compound, the result in assay [1] was inactive.

For `COc1cc(F)ccc1-c1c(CN(C)Cc2ccccc2)[nH]c2c([N+](=O)[O-])cc(C(C)C)cc12`, the result in assay [5] and in assay [1] was inactive.

As for `Cc1[nH]c2ccccc2c1-c1ccccc1`, the result in assay [5] and in assay [1] was inactive.

Source of the values: ChEMBL document CHEMBL3603837, “Indole Glucocorticoid Receptor Antagonists Active in a Model of Dyslipidemia Act via a Unique Association with an Agonist Binding Site” (J Med Chem, 2015).
